According to ChEMBL document CHEMBL1146029, “The synthesis and in vitro testing of structurally novel antibiotics derived from acylnitroso Diels-Alder adducts” (2006):
Activity calls are given as the source filed them. The calls are words filed in the database; no cut-off is given here.

Tests used:
Pseudomonas aeruginosa = experiment: Antibacterial activity against PSE1 beta-lactamase Pseudomonas aeruginosa IV-3-13 by agar diffusion assay; assay type: functional
In short: (§1)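 Test bacteria at 10^6 CFU/ml were suspended in melted nutrient agar and poured into Petri dishes. 9 mm wells were cut and each filled with 50 µl of a 0.2 mM compound solution. Inhibition zones were read after 18 h at 37 °C. Growth of colonies inside the zone was flagged.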

Staphylococcus aureus [1] = experiment: Antibacterial activity against MRSA Staphylococcus aureus 134/93 by agar diffusion assay; assay type: functional; in short: as §1
Escherichia coli [2] = experiment: Antibacterial activity against TEM1 beta-lactamase Escherichia coli IV-3-2 by agar diffusion assay; assay type: functional; in short: as §1
Staphylococcus aureus [3] = experiment: Antibacterial activity against wild type Staphylococcus aureus SG 511 by agar diffusion assay; assay type: functional; in short: as §1
Enterococcus faecalis = experiment: Antibacterial activity against VRE Enterococcus faecalis 1528 by agar diffusion assay; assay type: functional; in short: as §1
Mycobacterium = experiment: Antibacterial activity against wild type Mycobacterium vaccae IMET10670 by agar diffusion assay; assay type: functional, Mycolicibacterium vaccae; in short: as §1
Klebsiella pneumoniae = experiment: Antibacterial activity against Klebsiella pneumoniae ATCC 8308 by agar diffusion assay; assay type: functional; in short: as §1
Salmonella enterica = experiment: Antibacterial activity against Salmonella enterica ATCC 13311 by agar diffusion assay; assay type: functional; in short: as §1
Escherichia coli [4] = experiment: Antibacterial activity against Escherichia coli X580 by agar diffusion assay; assay type: functional; in short: as §1
Escherichia coli [5] = experiment: Antibacterial activity against Escherichia coli ATCC 33475 by agar diffusion assay; assay type: functional; in short: as §1
Enterobacter cloacae = experiment: Antibacterial activity against ampC beta-lactamase Enterobacter cloacae P99 by agar diffusion assay; assay type: functional
Escherichia coli [6] = experiment: Antibacterial activity against wild type Escherichia coli DC0 by agar diffusion assay; assay type: functional; in short: as §1
Candida albicans = experiment: Antifungal activity against Candida albicans BMSY 212 by agar diffusion assay; assay type: functional
In short: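 Agar-well diffusion: Candida albicans at 10^6 CFU/ml was seeded in melted nutrient agar and poured into plates. Compound was loaded as 50 µl of a 0.2 mM solution into 9 mm holes. Plates were incubated at 30 °C and the inhibition zones recorded.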

[7] = tested on: Beta-lactamase (Bacillus cereus); experiment: Inhibition of Bacillus cereus penicillinase

| inhibition [7] | Structure (SMILES) | inhibition zone (IZ) (Pseudomonas aeruginosa) | inhibition zone (IZ) (Staphylococcus aureus [1]) | inhibition zone (IZ) (Escherichia coli [2]) | inhibition zone (IZ) (Staphylococcus aureus [3]) | inhibition zone (IZ) (Enterococcus faecalis) | inhibition zone (IZ) (Mycobacterium) | inhibition zone (IZ) (Klebsiella pneumoniae) | inhibition zone (IZ) (Salmonella enterica) | inhibition zone (IZ) (Escherichia coli [4]) | inhibition zone (IZ) (Escherichia coli [5]) | inhibition zone (IZ) (Enterobacter cloacae) | inhibition zone (IZ) (Escherichia coli [6]) | inhibition zone (IZ) (Candida albicans) |
| --- | --- | --- | --- | --- | --- | --- | --- | --- | --- | --- | --- | --- | --- | --- |
| – | O=C(O)c1cn(C2CC2)c2cc(N3CCNCC3)c(F)cc2c1=O [CIPROFLOXACIN] | 35 mm | 0 mm | 27 mm | 29 mm | 24 mm | 38 mm | – | – | – | – | – | – | – |
| – | C[C@@H](NC(=O)Cc1ccccc1)C(=O)N1O[C@H](C(=O)O)C[C@@H]1C(=O)O | – | – | – | – | – | – | 0 mm | 0 mm | 25 mm | 0 mm | – | – | – |
| – | CC1(C)S[C@@H]2[C@H](NC(=O)Cc3ccccc3)C(=O)N2[C@H]1C(=O)O [PENICILLIN G] | – | – | – | – | – | – | 12 mm | 37 mm | 54 mm | 23 mm | – | – | – |
| – | O=C(Cc1ccccc1)NCC(=O)N1O[C@H](C(=O)O)C[C@@H]1C(=O)O | 0 mm | 0 mm | 0 mm | 0 mm | 0 mm | 0 mm | 0 mm | 0 mm | 26 mm | 0 mm | 0 mm | 0 mm | 0 mm |
| – | CO/N=C(\C(=O)N[C@@H]1C(=O)N2C(C(=O)O)=C(COC(C)=O)CS[C@H]12)c1csc(N)n1 [CEFOTAXIME] | – | 0 mm | 28 mm | 26 mm | 22 mm | 0 mm | – | – | – | – | 0 mm | 21 mm | – |
| – | N[C@@H](C(=O)N[C@@H]1C(=O)N2C(C(=O)O)=C(Cl)CC[C@H]12)c1ccccc1 [LORACARBEF ANHYDROUS] | 0 mm | 0 mm | 23 mm | 28 mm | 0 mm | 0 mm | – | – | – | – | 0 mm | 24 mm | – |
| inactive | C[C@H](NC(=O)Cc1ccccc1)C(=O)N1O[C@H](C(=O)O)C[C@@H]1C(=O)O | – | – | – | – | – | – | 0 mm | 0 mm | 20 mm | 0 mm | – | – | – |
